Screens as filed in PubChem.
hDAT+cocaine – modulates human dopamine transporter uptake under cocaine; B-score at 10 µM; 110,000 tested, 1.3% active; LLC-PK1 hDAT cells, [14C]-dopamine uptake with cocaine IC80; actives deviate in either direction;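 active = Z score or B-score, a plate-position-corrected score, falls beyond the plate's 99.7% confidence bounds, in either direction; inactive = both scores lie inside the 99.7% bounds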
Candida biofilm – kills Candida albicans biofilms. AID 834. inhibition, % at 6 µM. 85,000 tested, 0.14% active. C. albicans biofilm + clotrimazole, Alamar Blue;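 active = inhibition above 20%; inactive = inhibition below 20%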;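 also: preformed 24 hr biofilms exposed to compound for 48 hr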
D1 mod – allosterically modulates the human D1 dopamine receptor; HEK293 D1, CRE-luciferase, dopamine EC30 potentiation; actives deviate in either direction; AID 641; 58,000 tested, 5.9% active; B-score at 10 µM;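 active = luminescence count or its row- and column-corrected plate score outside the 99.7% band of the plate's sample wells, on either side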
Target sequence (P21728 whole entry, looked up): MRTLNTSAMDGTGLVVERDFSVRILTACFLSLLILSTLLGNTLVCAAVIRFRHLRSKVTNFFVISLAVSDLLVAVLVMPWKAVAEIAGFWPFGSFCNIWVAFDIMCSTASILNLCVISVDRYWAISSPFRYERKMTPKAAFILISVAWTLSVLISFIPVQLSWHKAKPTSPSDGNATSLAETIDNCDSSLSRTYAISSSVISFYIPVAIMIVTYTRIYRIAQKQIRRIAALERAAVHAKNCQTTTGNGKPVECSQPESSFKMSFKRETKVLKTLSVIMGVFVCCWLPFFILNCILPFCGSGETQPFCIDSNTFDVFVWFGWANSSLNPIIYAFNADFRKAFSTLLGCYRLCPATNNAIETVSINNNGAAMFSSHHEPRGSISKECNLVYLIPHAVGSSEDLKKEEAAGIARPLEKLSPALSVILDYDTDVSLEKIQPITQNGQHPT
AP ELISA ortho – alternative pathway complement inhibition, orthogonal assay | Human serum alternative complement pathway, LPS-coated ELISA, C3 deposition; tested in compound mixtures | inhibition, % at 5 µM | 62,000 tested, 0.08% active | AID 1235;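 active = inhibition above 30% in each of the two pooled mixtures holding the compound, so the lower value exceeds 30%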
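Test system: human serum alternative complement pathway, C3 deposition on LPS-coated wells; also added: Plate-bound LPS; doses: 5 µM per compound in ten-compound mixtures; schedule: 1 h at 37 °C; detection: Anti-C3 ELISA, OD 450 nm; evaluation: percent inhibition of C3 deposition onto LPS; repeats: two pool placements per compound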
MMP13 inh – MMP13 (human) collagenase inhibition. MMP-13 fTHP FRET cleavage, Mca fluorescence. inhibition, % at 4 µM. 65,000 tested, 0.07% active. AID 570;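 active = inhibition above the mean of compound-free control plate wells plus 3 SD, cut at about 14% in these data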
Large screens that a line does not name were inactive. The entries come from a sample that favours hits as a whole.

Cc1ccc(CCP(=O)(O)CN2CCCCC2)cn1	none (no result: hDAT+cocaine, Candida biofilm, D1 mod)
COC(=O)c1sccc1NC(=O)CSc1nnnn1-c1ccccc1C	Candida biofilm 26.9 (no result: D1 mod, AP ELISA ortho, MMP13 inh)
Cc1cccnc1NC(=O)Nc1ccc(F)cc1	D1 mod -2.4
CCCCOC(=O)CSc1nnc(N)s1	hDAT+cocaine -2.4
CCOC(=O)N1CCN(C(=O)c2sc3nc(-c4ccc(F)cc4)cn3c2C)CC1	none (no result: hDAT+cocaine, D1 mod)
O=c1[nH]c(SCc2ccc(Cl)cc2)nc2c1CCC2	MMP13 inh 33
COc1ccc(N2CCN(C(=S)Nc3cc(C)ccc3C)CC2)cc1	hDAT+cocaine -4.67 (no result: Candida biofilm, D1 mod, AP ELISA ortho, MMP13 inh)
Cc1cccc(Cn2c(=O)c3c(nc4n3CCCN4Cc3ccccc3)n(C)c2=O)c1	hDAT+cocaine 3.03
C=CCOc1cccc(C2c3c(oc4ccc(F)cc4c3=O)C(=O)N2CCCN2CCOCC2)c1 (stereo unspecified)	AP ELISA ortho 33.8
O=C(Nc1ccc(Cl)c(Cl)c1)N1CCSC1c1ccco1 (stereo unspecified)	hDAT+cocaine -2.1
CCOc1ccc(/C=N/NC(=O)Cc2csc(Nc3cccc(C(F)(F)F)c3)n2)c(OCC)c1	none (no result: Candida biofilm, D1 mod, AP ELISA ortho, MMP13 inh)
COc1ccccc1N1CCN(CCCNC(=O)Nc2ccccc2C)CC1	none (no result: D1 mod)
FC(F)(F)c1cccnc1N1CCN(c2ncnc3nc[nH]c23)CC1	Candida biofilm 29.0 (no result: D1 mod)
CC1CN(S(=O)(=O)c2cccc(-c3csc(-c4ccccc4)n3)c2)CC(C)O1 (stereo unspecified)	hDAT+cocaine 2.4 (no result: D1 mod, AP ELISA ortho, MMP13 inh)
CCc1ccc(NC(=O)CSc2nnc(SCC(=O)Nc3ccc(CC)cc3)n2N)cc1	none (no result: Candida biofilm, D1 mod, AP ELISA ortho, MMP13 inh)
Cc1[nH]n(-c2ccccc2)c(=O)c1-c1ccc(Cl)cc1	none (no result: D1 mod, AP ELISA ortho, MMP13 inh)
CNC(=S)N(Cc1ccc(OC)cc1)C1CC(=O)N(c2ccc(Cl)cc2)C1=O (stereo unspecified)	none (no result: Candida biofilm, D1 mod, AP ELISA ortho, MMP13 inh)
CC(C)NC(=O)NC(=O)CSc1nnc(COc2ccccc2F)n1C(C)C1CC2CCC1C2 (stereo unspecified)	hDAT+cocaine 2.6 (no result: D1 mod, AP ELISA ortho, MMP13 inh)
Cc1ccc(C)c(S(=O)(=O)C(C#N)c2nc3ccccc3nc2N2CCCC2)c1 (stereo unspecified)	none
O=C(Nc1ccc(Cl)c(C(F)(F)F)c1)[C@@H]1CC=C[C@@H]2CCN(Cc3ccc(Cl)c(Cl)c3)C(=O)[C@@H]21	none (no result: Candida biofilm, D1 mod, AP ELISA ortho, MMP13 inh)
COc1ccc(OC)c(NC(=O)CSc2nnnn2-c2ccc3c(c2)OCO3)c1	hDAT+cocaine -3.51
CCOc1ccc2nc(SCC(=O)N3CCN(C(=O)c4ccco4)CC3)sc2c1	hDAT+cocaine -1.73 (no result: D1 mod, AP ELISA ortho, MMP13 inh)
CCc1ccc(OCc2nc(-c3ccccn3)no2)c(Br)c1	D1 mod -5
Cc1cc(C)n2cc(CSc3nc4cc(Cl)ccc4o3)nc2n1	hDAT+cocaine 4
COc1ccc(OC)c(NC(=O)CSc2nnc(-c3ccco3)n2-c2ccccc2)c1	none (no result: D1 mod)
CCCCCCC(c1c(C)n(C)n(-c2ccccc2)c1=O)c1c(C)n(C)n(-c2ccccc2)c1=O	hDAT+cocaine 3.2
CCOC(=O)C1CCN(CCC(=O)Nc2ccccc2Cl)CC1	none (no result: D1 mod, AP ELISA ortho, MMP13 inh)
COc1ccc(OC)c(NC(=O)CSc2nnc(CCCO)n2-c2ccccc2)c1	hDAT+cocaine 2.91 (no result: Candida biofilm)
Cc1cc(C)n2cc(CSc3nnc(-c4ccccc4)o3)nc2n1	none
NCCCC[C@H](NC(=O)C1CCNCC1)c1nnc(CN)o1	none (no result: Candida biofilm, D1 mod, AP ELISA ortho, MMP13 inh)
CN(C[C@H](Cc1ccccc1)N(C[C@H](Cc1ccccc1)N(CC1(c2ccccc2)CC1)N=O)N=O)N=O	none (no result: Candida biofilm, D1 mod, AP ELISA ortho, MMP13 inh)
CCOC(=O)C1=C(C)NC(=S)NC1c1ccc(-c2cccc(Cl)c2C)o1 (stereo unspecified)	hDAT+cocaine -8.7 (no result: Candida biofilm, D1 mod, AP ELISA ortho, MMP13 inh)
N#Cc1c(NC(=O)CSc2ncn[nH]2)sc2c1CCCCC2	D1 mod -4.57
CCn1c(CNC(=O)Cc2ccc(OC)cc2)nnc1SCC(=O)NC1CCCCC1	none (no result: D1 mod, AP ELISA ortho, MMP13 inh)
CC(C)CCNC(=O)C1CC2Cn3c(nc4cc(Cl)c(Cl)cc43)C2N1C (stereo unspecified)	none (no result: Candida biofilm, D1 mod, AP ELISA ortho, MMP13 inh)
N#Cc1c(NC(=O)c2nc3ncccn3n2)sc2c1CCCCC2	D1 mod -4.29
COc1cc(C2/C(=C(/O)c3ccc(F)cc3)C(=O)C(=O)N2CCCC(=O)O)ccc1O (stereo unspecified)	D1 mod -3.9
O=C(CCSCc1ccccc1Cl)N1CCN(c2cccc(Cl)c2)CC1	none (no result: D1 mod, AP ELISA ortho, MMP13 inh)
Cn1c(N2CCN(c3ccccn3)CC2)nc2c1c(=O)n(Cc1ccc(Cl)cc1)c(=O)n2C	none (no result: D1 mod, AP ELISA ortho)
C#CCn1c(S(=O)(=O)Cc2ccc(OC)cc2)nc(-c2ccccc2)c1-c1ccccc1	none (no result: Candida biofilm, D1 mod, AP ELISA ortho, MMP13 inh)
CC(C1CC2CCC1C2)n1c(COc2ccccc2F)nnc1SCC(N)=O (stereo unspecified)	none (no result: D1 mod, AP ELISA ortho, MMP13 inh)
O=S(=O)(c1cccc(-c2csc(-c3ccccc3)n2)c1)N1CCOCC1	none (no result: D1 mod, AP ELISA ortho)
CC1CN(S(=O)(=O)c2cccc(C(=O)OCc3cc(=O)oc4cc(O)ccc34)c2)CC(C)O1 (stereo unspecified)	D1 mod -4.31
CCOC(=O)c1ccccc1NC(=O)c1ccccc1SC	none
